Values joined by “and” are separate entries in the source; they are usually repeats but may differ in a detail not shown here. Identical values can stand only once. Like-named read-outs stand apart in the source and are kept apart here. Square brackets hold non-standard residues; d marks the D form. Peptide text beside a SMILES is read from it. Orn(N5-OH,N5-Ac) = CC(=O)N(O)CCC[C@H](N)C(=O)O
Assays:
[1] = biological target: KpnFyuA (Klebsiella pneumoniae, UniProt A4GZD6, S653C); experiment: Fluorescence quenching binding, KpnFyuA-FM sensor; details: 50% quenching
[2] = biological target: human siderocalin (HsaSCN) (Homo sapiens, UniProt P80188, Q148C); experiment: Fluorescence quenching binding, purified HsaSCN-FM sensor; details: HsaSCN-FM (Q128C), purified protein
Chain of human siderocalin (HsaSCN) (P80188 21-198 Q148C): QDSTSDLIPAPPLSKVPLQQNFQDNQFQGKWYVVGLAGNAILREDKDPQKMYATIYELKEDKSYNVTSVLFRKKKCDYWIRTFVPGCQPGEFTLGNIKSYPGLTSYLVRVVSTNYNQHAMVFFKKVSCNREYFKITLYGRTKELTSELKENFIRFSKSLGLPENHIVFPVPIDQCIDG

[3] = biological target: T1, EcoIutA (Escherichia coli, UniProt B7LI14, T574C); experiment: Fluorescence quenching binding, EcoIutA-FM sensor
T1 sequence (B7LI14 26-733 T574C): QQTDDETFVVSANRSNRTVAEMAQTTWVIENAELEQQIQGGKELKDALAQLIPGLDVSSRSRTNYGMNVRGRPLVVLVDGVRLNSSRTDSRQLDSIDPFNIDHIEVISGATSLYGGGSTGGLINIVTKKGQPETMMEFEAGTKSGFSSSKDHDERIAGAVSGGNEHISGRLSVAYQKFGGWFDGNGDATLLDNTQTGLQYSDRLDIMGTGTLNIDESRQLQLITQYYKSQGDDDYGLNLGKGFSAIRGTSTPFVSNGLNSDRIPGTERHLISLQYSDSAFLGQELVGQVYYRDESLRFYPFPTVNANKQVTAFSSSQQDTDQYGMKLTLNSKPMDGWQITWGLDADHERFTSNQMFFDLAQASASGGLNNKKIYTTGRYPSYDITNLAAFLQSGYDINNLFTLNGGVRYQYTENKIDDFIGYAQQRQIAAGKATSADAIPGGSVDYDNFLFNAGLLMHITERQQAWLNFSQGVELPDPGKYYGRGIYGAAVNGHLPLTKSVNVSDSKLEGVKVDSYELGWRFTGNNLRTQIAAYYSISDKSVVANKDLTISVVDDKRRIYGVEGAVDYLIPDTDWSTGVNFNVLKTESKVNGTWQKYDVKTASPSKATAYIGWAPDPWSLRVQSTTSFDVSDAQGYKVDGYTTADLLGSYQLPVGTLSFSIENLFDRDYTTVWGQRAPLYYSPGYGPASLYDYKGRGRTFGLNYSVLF

[4] = system: AbaFepA; type: binding, Acinetobacter baumannii
[5] = system: EcoCir; experiment: Fluorescence quenching binding, EcoCir-FM sensor; set-up: species or system Escherichia coli
How it was run: (§1)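 Cys-mutant receptor made in E. coli hosts (entA, tonB+ or ΔtonB) grown in iron-deficient MOPS at 37 °C to late exponential phase. Cells washed in 50 mM NaHPO₄ pH 6.7, labeled in situ with 5 μM fluorescein maleimide for 15 min at 37 °C, quenched with 100 μM β-mercaptoethanol, then resuspended in PBS + 0.2% glucose. Binding used 2.5 × 10⁷ cells in 2 ml, stirred at 37 °C. Iron complex added stepwise; 520 nm emission quenching read in triplicate; 1-F/F₀ vs [ligand] fitted to single-site model for KD.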

[6] = system: AbaPirA; experiment: Fluorescence quenching binding, AbaPirA-FM sensor; set-up: species or system Acinetobacter baumannii
How it was run: as §1

[7] = system: EcoFiu; experiment: Fluorescence quenching binding, EcoFiu-FM sensor; set-up: species or system Escherichia coli
How it was run: as §1

[8] = system: AbaPiuA; experiment: Fluorescence quenching binding, AbaPiuA-FM sensor; set-up: species or system Acinetobacter baumannii
How it was run: as §1

[9] = biological target: T2, KpnIroN (Klebsiella pneumoniae, UniProt A0ACD7U953, T234C); experiment: Fluorescence quenching binding, KpnIroN-FM sensor
T2 sequence (A0ACD7U953 25-724 T234C): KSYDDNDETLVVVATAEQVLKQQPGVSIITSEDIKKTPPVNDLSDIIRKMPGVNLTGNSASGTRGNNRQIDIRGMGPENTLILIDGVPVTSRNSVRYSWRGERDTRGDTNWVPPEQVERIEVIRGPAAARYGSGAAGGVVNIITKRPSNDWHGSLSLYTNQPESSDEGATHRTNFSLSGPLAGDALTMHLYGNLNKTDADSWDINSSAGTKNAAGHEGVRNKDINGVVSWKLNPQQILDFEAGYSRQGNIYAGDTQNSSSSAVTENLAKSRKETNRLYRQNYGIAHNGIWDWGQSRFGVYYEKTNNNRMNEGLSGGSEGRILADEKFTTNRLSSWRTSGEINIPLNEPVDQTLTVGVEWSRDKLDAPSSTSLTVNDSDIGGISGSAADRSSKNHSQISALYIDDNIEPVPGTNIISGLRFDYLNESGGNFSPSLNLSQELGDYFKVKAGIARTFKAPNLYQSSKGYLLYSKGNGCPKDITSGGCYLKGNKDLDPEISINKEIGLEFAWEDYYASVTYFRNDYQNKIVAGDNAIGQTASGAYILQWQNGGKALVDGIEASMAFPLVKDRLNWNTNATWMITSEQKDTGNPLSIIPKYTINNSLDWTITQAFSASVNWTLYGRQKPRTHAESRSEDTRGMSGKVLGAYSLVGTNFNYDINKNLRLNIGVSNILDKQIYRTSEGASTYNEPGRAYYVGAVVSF
How it was run: as §1

[10] = biological target: T3, EcoFepA (Escherichia coli, UniProt P05825, A720C); experiment: Fluorescence quenching binding, EcoFepA-FM sensor
T3 sequence (P05825 23-746 A720C): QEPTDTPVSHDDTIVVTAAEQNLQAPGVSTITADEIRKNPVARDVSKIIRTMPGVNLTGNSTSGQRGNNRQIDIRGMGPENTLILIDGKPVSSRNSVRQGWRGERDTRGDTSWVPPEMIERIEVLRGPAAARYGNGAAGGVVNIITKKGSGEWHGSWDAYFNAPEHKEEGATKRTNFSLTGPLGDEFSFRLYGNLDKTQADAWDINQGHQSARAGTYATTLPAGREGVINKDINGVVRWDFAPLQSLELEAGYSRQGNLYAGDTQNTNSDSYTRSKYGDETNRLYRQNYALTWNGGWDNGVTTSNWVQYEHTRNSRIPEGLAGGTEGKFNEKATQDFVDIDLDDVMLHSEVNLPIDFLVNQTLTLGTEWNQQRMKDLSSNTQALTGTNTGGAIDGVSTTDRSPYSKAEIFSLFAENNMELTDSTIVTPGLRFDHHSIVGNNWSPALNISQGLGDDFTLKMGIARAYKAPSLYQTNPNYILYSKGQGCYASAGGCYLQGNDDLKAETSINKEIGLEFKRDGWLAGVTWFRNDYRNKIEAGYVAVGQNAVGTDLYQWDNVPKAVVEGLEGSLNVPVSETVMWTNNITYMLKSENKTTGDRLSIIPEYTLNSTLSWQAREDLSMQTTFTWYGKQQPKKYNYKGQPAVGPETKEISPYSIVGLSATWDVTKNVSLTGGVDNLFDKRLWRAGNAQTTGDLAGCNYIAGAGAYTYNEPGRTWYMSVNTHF

[11] = biological target: T4, EcoFepB (Escherichia coli, UniProt P0AEL6, T297C); experiment: Fluorescence quenching binding, purified EcoFepB-FM sensor
T4 sequence (P0AEL6 27-318 T297C): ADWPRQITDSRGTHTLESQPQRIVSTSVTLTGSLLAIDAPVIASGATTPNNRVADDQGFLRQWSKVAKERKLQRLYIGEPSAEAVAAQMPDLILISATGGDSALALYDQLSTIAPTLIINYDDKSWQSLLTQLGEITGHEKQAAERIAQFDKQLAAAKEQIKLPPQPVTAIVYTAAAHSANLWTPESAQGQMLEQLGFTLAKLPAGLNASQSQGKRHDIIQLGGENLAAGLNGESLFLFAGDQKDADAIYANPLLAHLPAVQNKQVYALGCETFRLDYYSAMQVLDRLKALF
How it was run: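 His-tagged T297C FepB expressed from pET28 in E. coli and purified by metal affinity chromatography. Labeled with 5 μM fluorescein maleimide at pH 6.77 for 15 min, then repurified by gel filtration. Apo or ferric siderophores added at increasing concentrations, with three quenching determinations per concentration. Mean values fitted to a single-site binding model to give KD.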

[12] = biological target: T5, PaeFpvA (Pseudomonas aeruginosa, UniProt P48632, T660C); experiment: Fluorescence quenching binding, PaeFpvA-FM sensor
T5 sequence (P48632 44-815 T660C): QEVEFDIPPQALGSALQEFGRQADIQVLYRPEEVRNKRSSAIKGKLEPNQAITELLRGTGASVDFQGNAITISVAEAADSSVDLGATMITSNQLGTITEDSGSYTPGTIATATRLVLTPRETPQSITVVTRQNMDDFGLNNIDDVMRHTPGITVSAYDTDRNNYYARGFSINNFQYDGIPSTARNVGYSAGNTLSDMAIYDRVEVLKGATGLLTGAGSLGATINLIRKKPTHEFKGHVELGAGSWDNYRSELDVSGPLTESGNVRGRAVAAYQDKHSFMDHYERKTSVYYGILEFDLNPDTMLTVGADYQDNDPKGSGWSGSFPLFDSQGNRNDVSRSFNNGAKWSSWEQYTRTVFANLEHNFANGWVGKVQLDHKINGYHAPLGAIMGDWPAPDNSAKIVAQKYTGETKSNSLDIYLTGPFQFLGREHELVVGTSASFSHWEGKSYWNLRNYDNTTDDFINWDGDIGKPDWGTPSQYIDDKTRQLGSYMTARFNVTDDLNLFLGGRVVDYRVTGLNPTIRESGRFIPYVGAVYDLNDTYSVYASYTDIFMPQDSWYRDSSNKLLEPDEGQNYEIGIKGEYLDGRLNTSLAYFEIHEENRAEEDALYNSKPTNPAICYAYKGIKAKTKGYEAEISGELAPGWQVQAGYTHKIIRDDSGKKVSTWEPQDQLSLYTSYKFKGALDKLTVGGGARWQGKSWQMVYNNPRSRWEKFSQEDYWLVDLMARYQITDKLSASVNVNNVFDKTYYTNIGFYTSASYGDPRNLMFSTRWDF
How it was run: as §1

[13] = biological target: T3, EcoFepA; details: cited from earlier work
[14] = biological target: T2, KpnIroN; details: cited from earlier work
[15] = system: Iron-deficient Gram-negative bacteria, with maximally expressed chromosomal FepA; details: cited from earlier work

SMILES: CC(C)(C1=N[C@@](C)(C(=O)O)CS1)[C@H](O)[C@@H]1CS[C@H]([C@H]2CSC(c3ccccc3O)=N2)N1.[Fe+3] [FeYbt]
- Kd [1]: 1 nM
- Kd [2]: 11000 nM

SMILES: CC(=O)N(O)CCCC[C@H](NC(=O)CC(O)(CC(=O)N[C@@H](CCCCN(O)C(C)=O)C(=O)O)C(=O)O)C(=O)O.[Fe+3] [FeAbn, ferric aerobactin]
- Kd ([3]; EcoIutA-FM sensor, fluorescence quenching): 6 nM

SMILES: CC(=O)N([O-])CCC[C@@H]1NC(=O)CNC(=O)CNC(=O)CNC(=O)[C@H](CCCN([O-])C(C)=O)NC(=O)[C@H](CCCN([O-])C(C)=O)NC1=O.[Fe+3] [Fc, ferrichrome] (cyclo(GGG[Orn(N5-OH,N5-Ac)][Orn(N5-OH,N5-Ac)][Orn(N5-OH,N5-Ac)]))
- binding (in words) [3]: did not measurably bind
- Kd [2]: 110 nM

SMILES: CC(C)(O/N=C(\C(=O)N[C@@H]1C(=O)N2C(C(=O)[O-])=C(C[N+]3(CCNC(=O)c4ccc(O)c(O)c4Cl)CCCC3)CS[C@H]12)c1csc(N)n1)C(=O)O [FDC, cefidericol]
- binding (in words) [4]: bound
- binding (in words) [5]: bound
- binding (in words) [6]: bound
- binding (in words) [7]: bound
- binding (in words) [8]: bound
- binding (in words) [9]: bound

SMILES: O=C(N[C@H]1COC(=O)[C@@H](NC(=O)c2cccc(O)c2O)COC(=O)[C@@H](NC(=O)c2cccc(O)c2O)COC1=O)c1cccc(O)c1O [Ent, enterobactin]
- Kd [10]: 27 nM
- binding (in words) [11]: bound

SMILES: O=C(O)c1cccc(O)c1O.[Fe+3] [FeDHB]
- binding (in words) [7]: did not bind
- binding (in words) [12]: weakly bound
- binding (in words) [11]: bound
- Kd [2]: 330 nM

SMILES: O=C(N[C@H]1COC(=O)[C@@H](NC(=O)c2cccc(O)c2O)COC(=O)[C@@H](NC(=O)c2cccc(O)c2O)COC1=O)c1cccc(O)c1O.[Fe+3] [FeEnt, ferric enterobactin]
- fold higher affinity for FeEnt than for FeGEnt ([10]; EcoFepA-FM): ~300 fold
- Kd ([4]; AbaFepA-FM sensor, fluorescence quenching): ~25 nM and 17 nM
- binding (in words) [5]: bound
- binding (in words) [7]: bound
- binding (in words) [12]: weakly bound
- Kd ([11]; EcoFepB-FM (T297C), purified protein): 43000 nM
- fold less affinity than EcoFepA ([11]; FeEnt, EcoFepB-FM vs EcoFepA): about 100 fold
- Kd [2]: 10 to 12 nM
- Kd ([13]; ref 53, 68, 69, 70): 0.1 to 0.4 nM
- Kd ([13]; ref 53): 0.4 nM
- Kd [14]: 0.4 nM
- transport rate [15]: ~50 pmol/10^9 cells/min
